Results reported in ChEMBL document CHEMBL1140840, “New insight for fluoroquinophenoxazine derivatives as possibly new potent topoisomerase I inhibitor” (Bioorg Med Chem Lett, 2008).

Experiments:
[1] = target: DNA topoisomerase 2-alpha (Homo sapiens) (UniProt P11388); assay: Inhibition of human topoisomerase 2alpha assessed as relaxation of supercoiled DNA pBR322 at 2 uM relative to etoposide
Method in brief: (§1)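 Human topo IIα (2 units) with 200 ng supercoiled pBR322 in 10 mM Tris-HCl pH 7.9, 50 mM NaCl, 5 mM MgCl2, 1 mM EDTA, 1 mM ATP, 15 µg/mL BSA, 30 min at 30 °C. Compounds at 2 or 10 µM, from 20 mM DMSO stocks. Stopped with EDTA. Products on 1% agarose, stained with ethidium bromide. Supercoiled DNA quantified under UV.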

[2] = target: DNA topoisomerase 2-alpha (Homo sapiens) (UniProt P11388); assay: Inhibition of human topoisomerase 2alpha assessed as relaxation of supercoiled DNA pBR322 at 10 uM relative to etoposide; method in brief: as §1
DU-145 = assay: Cytotoxicity against human DU145 cells; format: functional, cell-based
Method in brief: (§2)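 Cells seeded at 2–4 × 10⁴ per well, grown overnight in medium with 10% FBS at 37 °C under 5% CO₂. On day 2 the medium was replaced with medium holding graded compound concentrations. Absorbance was read at 450 nm. IC50 came from a four-parameter logistic fit. Mean ± SD of three experiments, each in triplicate.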

HCT-116 = assay: Cytotoxicity against human HCT116 cells; format: functional, cell-based; method in brief: as §2
HeLa = assay: Cytotoxicity against human HeLa cells; format: functional, cell-based; method in brief: as §2
MDA-MB-231 = assay: Cytotoxicity against human MDA-MB-231 cells; format: functional, cell-based; method in brief: as §2
HL-60 = assay: Cytotoxicity against human HL60 cells; format: functional, cell-based; method in brief: as §2
Bos taurus [3] = species on record: Bos taurus; assay: Inhibition of calf thymus topoisomerase 1 assessed as relaxation of supercoiled DNA pBR322 at 2 uM relative to camptothecin
Bos taurus [4] = species on record: Bos taurus; assay: Inhibition of calf thymus topoisomerase 1 assessed as relaxation of supercoiled DNA pBR322 at 20 uM relative to camptothecin

DNA topoisomerase 2-alpha (Homo sapiens), sequence (P11388 whole entry): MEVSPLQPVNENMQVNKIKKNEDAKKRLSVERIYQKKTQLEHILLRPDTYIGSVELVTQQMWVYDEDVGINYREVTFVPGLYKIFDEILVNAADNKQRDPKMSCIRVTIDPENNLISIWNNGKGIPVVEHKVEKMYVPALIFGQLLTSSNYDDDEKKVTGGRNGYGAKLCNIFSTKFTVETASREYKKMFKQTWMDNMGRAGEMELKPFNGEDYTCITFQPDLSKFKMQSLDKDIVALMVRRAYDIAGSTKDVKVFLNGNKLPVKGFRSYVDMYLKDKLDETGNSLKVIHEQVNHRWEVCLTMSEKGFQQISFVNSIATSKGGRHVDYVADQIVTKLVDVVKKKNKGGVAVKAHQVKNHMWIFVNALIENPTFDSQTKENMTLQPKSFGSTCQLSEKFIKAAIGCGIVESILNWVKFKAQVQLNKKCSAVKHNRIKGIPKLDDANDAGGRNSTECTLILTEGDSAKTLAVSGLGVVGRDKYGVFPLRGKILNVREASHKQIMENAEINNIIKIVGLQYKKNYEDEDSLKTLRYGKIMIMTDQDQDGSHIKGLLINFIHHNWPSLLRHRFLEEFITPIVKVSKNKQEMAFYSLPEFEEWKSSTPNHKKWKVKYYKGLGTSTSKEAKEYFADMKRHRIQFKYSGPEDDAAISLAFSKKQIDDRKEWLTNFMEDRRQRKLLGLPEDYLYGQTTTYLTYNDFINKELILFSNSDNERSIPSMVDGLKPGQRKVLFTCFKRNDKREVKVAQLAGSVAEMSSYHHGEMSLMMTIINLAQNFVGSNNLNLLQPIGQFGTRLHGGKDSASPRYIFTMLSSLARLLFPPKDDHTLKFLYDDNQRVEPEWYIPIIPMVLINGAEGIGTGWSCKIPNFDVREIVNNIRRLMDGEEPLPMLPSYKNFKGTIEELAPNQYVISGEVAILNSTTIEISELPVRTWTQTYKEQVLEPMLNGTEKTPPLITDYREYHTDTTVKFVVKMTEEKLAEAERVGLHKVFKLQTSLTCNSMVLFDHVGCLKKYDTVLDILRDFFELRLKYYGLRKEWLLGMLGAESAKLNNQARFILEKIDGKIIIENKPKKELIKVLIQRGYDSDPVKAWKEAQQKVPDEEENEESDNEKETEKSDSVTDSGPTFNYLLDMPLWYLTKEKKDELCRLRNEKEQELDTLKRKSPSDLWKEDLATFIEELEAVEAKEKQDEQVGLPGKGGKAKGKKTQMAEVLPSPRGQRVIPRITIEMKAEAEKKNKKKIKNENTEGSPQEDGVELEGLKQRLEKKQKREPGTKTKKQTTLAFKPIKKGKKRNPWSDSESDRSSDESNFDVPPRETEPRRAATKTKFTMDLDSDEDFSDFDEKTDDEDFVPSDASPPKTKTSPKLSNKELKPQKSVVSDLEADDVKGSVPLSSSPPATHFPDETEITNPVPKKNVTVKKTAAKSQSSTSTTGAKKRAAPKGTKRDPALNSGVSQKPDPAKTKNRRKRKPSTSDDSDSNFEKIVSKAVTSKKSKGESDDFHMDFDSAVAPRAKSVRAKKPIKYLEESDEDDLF

Structure (SMILES) | inhibition [1] [%] | inhibition [2] [%] | IC50 (DU-145) [µM] | IC50 (HCT-116) [µM] | IC50 (HeLa) [µM] | IC50 (MDA-MB-231) [µM] | IC50 (HL-60) [µM] | inhibition (Bos taurus [3]) [%] | inhibition (Bos taurus [4]) [%]
COc1cc([C@@H]2c3cc4c(cc3[C@@H](O[C@@H]3O[C@@H]5CO[C@@H](C)O[C@H]5[C@H](O)[C@H]3O)[C@H]3COC(=O)[C@H]23)OCO4)cc(OC)c1O [ETOPOSIDE] | 0.7 | 40.9 | 29.8 | 15.1 | 18.2 | 16.2 | 1.44 |  | 
N[C@H]1CCN(c2c(F)cc3c(=O)c(C(=O)O)cn4c3c2Oc2nc(O)ncc2-4)C1 | 0 | 28.8 | > 50 | > 50 | > 50 | > 50 | > 50 | 32.4 | 0
N[C@H]1CCN(c2c(F)cc3c(=O)c(C(=O)O)cn4c3c2Oc2ccccc2-4)C1 | 89.1 | 89.4 | 1.82 | 0.87 | 2.33 | 4.34 | 2.4 | 88.9 | 90.2
N[C@H]1CCN(c2c(F)cc3c(=O)c(C(=O)O)cn4c3c2Oc2ccc(Cl)cc2-4)C1 | 89 | 88.6 | 17.6 | 2.56 | 2.01 | 19.3 | 1.63 | 87.9 | 86.1
N[C@H]1CCN(c2c(F)cc3c(=O)c(C(=O)O)cn4c3c2Sc2ccccc2-4)C1 | 57 | 91.7 | 19.3 | 2.41 | 5.08 | 19.2 | 11.5 | 45.1 | 97.2
N[C@H]1CCN(c2c(F)cc3c(=O)c(C(=O)O)cn4c3c2Oc2cc(S(=O)(=O)O)c3ccccc3c2-4)C1 | 1.9 | 24.7 | > 50 | > 50 | > 50 | > 50 | > 50 | 39.1 | 25
O=C(O)c1cn2c3c(c(F)c(F)cc3c1=O)Oc1ccccc1-2 | 0.5 | 82.4 | > 50 | 6.3 | > 50 | > 50 | > 50 | 53.5 | 96.6
COc1cccc2c1C(=O)c1c(O)c3c(c(O)c1C2=O)C[C@@](O)(C(=O)CO)C[C@@H]3O[C@H]1C[C@H](N)[C@H](O)[C@H](C)O1 [DOXORUBICIN] |  |  | 1.57 | 1.1 | 3.09 | 1.39 | 0.72 |  | 
N[C@H]1CCN(c2c(F)cc3c(=O)c(C(=O)O)cn4c3c2Oc2ccc([N+](=O)[O-])cc2-4)C1 | 26 | 91.6 | 13.8 | 7.45 | 17.7 | 19.8 | 9.93 | 65.7 | 95.3
CC[C@@]1(O)C(=O)OCc2c1cc1n(c2=O)Cc2cc3ccccc3nc2-1 [CAMPTOTHECIN] |  |  | 3.2 | 1 | 1.08 | 4.16 | 0.013 | 63.3 | 84.1
